Results on 6 molecules are retold here after ChEMBL document CHEMBL1128383, “Potent, orally active, competitive N-methyl-D-aspartate (NMDA) receptor antagonists are substrates for a neutral amino acid uptake system in Chinese hamster ovary cells” (J Med Chem, 1995).

A value given as a limit tells only on which side of the number the result lay.

For data set [1], the system named is Mus musculus. Briefly: Maximal electroshock results in mice by iv administration of 3 mg/kg expressed as 50% effective dose. It is filed as functional.
Data set [2] is filed under the species Mus musculus. Kind of data set: Potent oral activity in MES mice. Format: functional.
In data set [3] the target is Glutamate NMDA receptor. Briefly: Inhibition of receptor binding affinity in […] measured using LDH release. A digest of the protocol: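 Neuronal cell-culture excitotoxicity assay. Cell death is induced by a 5 min application of 100 μM NMDA and read out as lactate dehydrogenase release. The value is the compound concentration needed to prevent cell death.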
On the technique in general: LDH in the medium is a marker of cell lysis.

Data set [4] deals with Glutamate NMDA receptor. Kind of data set: (§1) Inhibition of NMDA receptor binding affinity in rat brain synaptosomal membrane using [3H]glutamate as radioligand. Format: cell membranes. A digest of the protocol:
(§2)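 Displacement of radioligand ([3H]glutamate, [3H]glycine or [3H]CGP 39653) from rat cortex synaptosomal membranes. IC50 values are means of at least two experiments, each run in triplicate.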

In data set [5] the target is Glutamate NMDA receptor. Kind of data set: (§3) Inhibition of NMDA receptor binding affinity in rat brain synaptosomal membrane using [3H]glycine as radioligand. Format: cell membranes. In short, it runs like this:
as §2

Data set [6] deals with Glutamate NMDA receptor. Kind of data set: (§4) Inhibition of receptor binding affinity in rat brain synaptosomal membrane was determined by [3H]-CGP- 39653 as radioligand. It is filed as cell membranes. A digest of the protocol: as §2
Data set [7] can be described thus: Therapeutic index(TI) expressed as ratio of ataxia ED50 to the MES ED50 was determined. The following applies: read-out: TI.
Data set [8] has as its target T1, Glutamate NMDA receptor (Rattus norvegicus) (UniProt P35439+Q00959+Q00960+Q00961+Q62645+Q8VHN2+Q9R1M7). The data set is described as §1. It is filed as cell membranes. The following applies: concentration not given here. A digest of the protocol:
as §2

Data set [9] deals with T1, Glutamate NMDA receptor (Rattus norvegicus). The description is as §3. It is filed as cell membranes. The following applies: concentration not given here. A digest of the protocol:
as §2

The target is the same in data set [10]. The data set is described as §4. It is filed as cell membranes. The following applies: concentration not given here. A digest of the protocol:
as §2

Data set [11] shares this target. Kind of data set: (§5) Inhibition of NMDA receptor binding affinity in rat brain synaptosomal membrane by using [3H]glycine as radioligand. It is filed as cell membranes. The following applies: concentration not given here. A digest of the protocol:
as §2

Data set [12] shares this target. Briefly: Inhibition of NMDA receptor binding in rat brain synaptosomal membrane using [3H]glutamate as radioligand. It is filed as cell membranes. The following applies: concentration not given here. In short, it runs like this:
as §2

Data set [13] has as its target Glutamate NMDA receptor. The data set is described as §5. Format: cell membranes. A digest of the protocol: (§6)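 Displacement of the named radioligand from rat cortex synaptosomal membranes, following previously reported procedures. IC50 values are means of at least two experiments, each run in triplicate.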
Data set [14] deals with Glutamate NMDA receptor. Kind of data set: Inhibition of NMDA receptor binding affinity in rat brain synaptosomal membrane was determined by [3H]-CGP- 39653 as radioligand. Format: cell membranes. In short, it runs like this:
as §6

Turning to `N[C@@H](Cc1cc(CP(=O)(O)O)cc(-c2cccc3ccccc23)c1)C(=O)O`, the results for the ED50 in the data set with Mus musculus [1] and in the data set listed under Mus musculus [2] were 0.53 mg/kg and 5 mg/kg, respectively. Also, the half-inhibitory concentration (IC50) came to 50 nM at Glutamate NMDA receptor [3], 15 nM at Glutamate NMDA receptor [4], 65400 nM on Glutamate NMDA receptor [5] and 6 nM at Glutamate NMDA receptor [6]. In data set [7], the selectivity ratio was 2.28.
For the molecule `N[C@H](Cc1cc(CP(=O)(O)O)cc(-c2ccc3ccccc3c2)c1)C(=O)O`, the IC50 turned out to be 650 nM on Glutamate NMDA receptor [4] and 590 nM at Glutamate NMDA receptor [6].
On to `N[C@@H](Cc1cccc(-c2ccccc2)c1)C(=O)O`, for which the inhibition was determined as 58% in [8], 52% in data set [9] and 52% in data set [10].
As to `O=P(O)(O)Cc1cc(CP(=O)(O)O)cc(-c2ccccc2)c1`, the inhibition in [11] amounted to 100%; in data set [12] it was 80%; in data set [10], 86%.
For the molecule `N[C@@H](Cc1cc(-c2ccccc2)cc(CP(=O)(O)O)c1[N+](=O)[O-])C(=O)O`, the IC50 at Glutamate NMDA receptor [4] turned out to be 2300 nM; on Glutamate NMDA receptor [5], 11500 nM; on Glutamate NMDA receptor [6], 1080 nM.
As for `O=C(O)C1CN(CCCP(=O)(O)O)CCN1` (configuration not stated), the IC50 on Glutamate NMDA receptor [13] was greater than 200000 nM; on Glutamate NMDA receptor [4] it was 837 nM; on Glutamate NMDA receptor [14], 148 nM. The selectivity ratio in data set [7] came out at 2.21.

For orientation: ED50 means the midpoint of the dose-response relation. A low value points to greater potency. For orientation: IC50 means the point on the concentration scale where inhibition reaches its midpoint. Higher therefore signals weaker potency. What is called inhibition is the percentage by which the read-out fell short of the control.
